OX1R antag-1 = blocks the human orexin 1 receptor; inhibition, % at 6.6 µM; hit rate 1.8% among 330,000; AID 485270; OX1R-expressing cells, FRET antagonist read-out; in the data active = inhibition mostly above about 38%, no sharp cut-off; inactive = mostly below about 40%
CHO parental Ca = signal in parental CHO cells, OX1R antagonist counter-screen; parental CHO-K1, ATP-induced calcium, Fluo-8 fluorescence; hit rate 0.63% among 330,000; inhibition, % at 5.6 µM;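 active = inhibition above that plate's mean sample inhibition plus 3 SD, cut at about 26% in these data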
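Test system: untransfected parental CHO cell line; also added: ATP stimulus; dosing: 5.6 µM, single dose; signal: calcium-sensitive Fluo-8 fluorescence; measure: percent inhibition of ATP-evoked calcium rise, normalized to controls; benchmarks: low control ATP plus DMSO, high control DMSO only; replication: one well per compound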
OX1R antag-2 = antagonists of human orexin 1 receptor; hit rate 0.43% among 330,000; O43613; inhibition, % at 5 µM; AID 434989; CHO/OX1R cells, Fluo-8 calcium fluorescence, orexin A;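 active = inhibition above its plate's threshold, mean inhibition of all tested compounds on the plate plus 3 SD, cut at about 37% in these data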
GalR3 antagonist = blocks the human galanin receptor 3 | AID 651719 | O60755 | hit rate 0.44% among 360,000 | HEK293 GalR3-CNG cAMP membrane potential fluorescence; galR3 body fused to GalR1 C-terminus | inhibition, % at 3 µM;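 active = inhibition above the screen-wide average plus 3 SD, cut at about 13% in these data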;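 also: forskolin and galanin both at EC90 stimulate the cells; cAMP rise reported by CNG channel membrane potential dye signal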
Target sequence (O60755 1-299 limits assumed): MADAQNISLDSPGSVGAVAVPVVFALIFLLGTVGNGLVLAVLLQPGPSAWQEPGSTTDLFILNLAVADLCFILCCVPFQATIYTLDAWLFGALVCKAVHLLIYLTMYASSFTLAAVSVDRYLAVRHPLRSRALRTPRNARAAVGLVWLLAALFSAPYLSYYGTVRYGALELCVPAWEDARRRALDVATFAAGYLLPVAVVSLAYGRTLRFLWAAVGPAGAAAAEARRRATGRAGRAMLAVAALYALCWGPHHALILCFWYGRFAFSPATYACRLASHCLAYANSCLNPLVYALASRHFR
TAAR1 antag = human TAAR1 antagonism; inhibition, % at 3 µM; CHO RD-HGA16 TAAR1, Fluo-8 calcium fluorescence, antagonist; hit rate 1.5% among 360,000;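 active = inhibition above a per-plate cutoff, the mean inhibition of test compounds on that plate plus 3 SD, cut at about 49% in these data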
Target sequence (Q96RJ0 whole entry, looked up): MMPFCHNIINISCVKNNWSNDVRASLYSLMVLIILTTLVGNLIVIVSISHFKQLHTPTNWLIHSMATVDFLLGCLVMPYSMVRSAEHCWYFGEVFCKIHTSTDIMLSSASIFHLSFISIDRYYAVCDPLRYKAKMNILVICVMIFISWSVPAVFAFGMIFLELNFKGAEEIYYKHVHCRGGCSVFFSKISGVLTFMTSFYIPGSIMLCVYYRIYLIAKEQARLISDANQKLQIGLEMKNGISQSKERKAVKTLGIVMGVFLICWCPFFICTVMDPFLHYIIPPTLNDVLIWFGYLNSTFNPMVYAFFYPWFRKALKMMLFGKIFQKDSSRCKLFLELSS
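Assay system: RD-HGA16 CHO cells with stable hTAAR1 and Gα16 / Reagent: EC80 β-phenethylamine stimulus / Doses: 3 µM, single point / Timing: dye loading 75 min at 37 °C, then 30 min room temperature / Measured by: Fluo-8 intracellular calcium dye fluorescence, real-time kinetic reads / Controls: vehicle wells and EC80 agonist wells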
TAAR1 ag = human TAAR1 agonism | Q96RJ0 | activation, % at 3 µM | hit rate 0.99% among 360,000 | AID 624467 | CHO RD-HGA16 TAAR1, Fluo-8 calcium fluorescence; vehicle wells 0%, saturating PEA agonist 100%;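 active = activation above the mean activation of all test compounds in the run plus 3 SD, cut at about 38% in these data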
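Assay system – CHO-derived RD-HGA16 cells with stable Gα16 and human TAAR1 · Compound dosing – one-point dosing at 3 µM (nominal) · Incubation – 17-24 h seeding, 75 min 37 °C dye, 30 min RT · Measured by – kinetic Fluo-8 calcium fluorescence · Control set – DMSO vehicle as 0%, PEA at EC100 as 100% · Repeats – single well for each compound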
nonsel antag count = nonselective antagonist in TAAR1 antagonist counter-screen. shares compounds with TAAR1 antag. counterscreen cell line, calcium fluorescence, antagonist mode. inhibition, % at 3 µM. hit rate 77% among 2,400; in the data active = inhibition above about 22%;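 also: CHO-Ga16 host cells stimulated with ATP at an EC80 level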
TAAR1 antag conf = human TAAR1 antagonism, confirmed | shares compounds with TAAR1 antag | TAAR1-expressing cells, fluorescence antagonist read-out | inhibition, % at 3 µM | hit rate 40% among 2,400 | AID 651785; in the data active = inhibition above about 49%;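 also: CHO-Ga16 host cells challenged with agonist PEA near its EC80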
Ga16 nonsel ag = nonselective Ga16 agonism, counter-screen. shares compounds with TAAR1 antag. Ga16-expressing cells, calcium fluorescence, agonist counterscreen. activation, % at 3 µM. hit rate 18% among 2,400. AID 651953; in the data active = activation above about 12%
TAAR1 ag count = activates human TAAR1 in antagonist counter-screen. hit rate 2% among 2,400. hTAAR1 cell line, fluorescence activation, agonist mode. shares compounds with TAAR1 antag. activation, % at 3 µM. AID 651955; in the data active = activation above about 37%;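 also: CHO cells stably expressing TAAR1 with calcium dye readout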
Numbers stand for hits; i = inactive; nt = no result given. This is a sample that favours compounds with a hit; in the whole collection about 4.2% have one here.

SMILES	OX1R antag-1	CHO parental Ca	OX1R antag-2	GalR3 antagonist	TAAR1 antag	TAAR1 ag	nonsel antag count	TAAR1 antag conf	Ga16 nonsel ag	TAAR1 ag count
CN(CC(=O)Nc1cccc2c1CCCC2)S(=O)(=O)c1ccccc1	i	i	i	i	i	i	nt	nt	nt	nt
O=C(NC1CCN(Cc2ccccc2)C1)c1cccc(S(=O)(=O)N2CCOCC2)c1 (configuration not stated)	nt	nt	nt	i	i	i	nt	nt	nt	nt
COc1ccccc1N(C)S(=O)(=O)c1ccc(C(=O)OC(C)C(=O)NCc2ccc3c(c2)OCO3)cc1 (configuration not stated)	i	i	i	i	56	i	36	56	12	i
Cc1cc(=O)[nH]c(N)n1	i	i	i	i	i	i	nt	nt	nt	nt
C[C@@H]1CN([C@H](C)CO)S(=O)(=O)c2ccc(Br)cc2O[C@@H]1CN(C)C(=O)Nc1ccc(C(F)(F)F)cc1	nt	nt	nt	i	i	i	nt	nt	nt	nt
COc1ccc(C(=O)NCc2nnc(SCC(=O)NC3CCCCC3)n2C)cc1	i	i	i	i	i	i	nt	nt	nt	nt
CCc1cccc2c(C(=O)COC(=O)c3nn(C)c(=O)c4ccccc34)c[nH]c12	i	i	i	i	58	i	37	i	14	i
COc1ccc(OCC(=O)N/N=C(\C)c2ccc(-n3ccnc3)cc2)cc1	i	i	i	i	i	i	nt	nt	nt	nt
Cc1nn2c(C)c(C(=O)Nc3ccccc3)cnc2c1C#N	i	i	i	i	53	i	i	i	i	i
COc1ccccc1N1CCN(C(=O)c2cccc(C(=O)N3CCN(c4ccccc4OC)CC3)c2)CC1	i	i	i	i	54	i	27	49	i	i
O=C(Nc1cccnc1)c1sc(Nc2ccccc2)nc1-c1ccccc1	i	i	i	i	58.6	i	34.4	i	i	i
Cc1nc(N2CCCC2)c2nnn(Cc3ccccc3Cl)c2n1	i	i	i	i	i	i	nt	nt	nt	nt
O=C1NCCNC1c1ccccc1 (configuration not stated)	nt	nt	nt	i	i	i	nt	nt	nt	nt
CCOC(=O)C1=CN(Cc2cccc(-c3cccnc3)c2)S(=O)(=O)N(C)C1C (configuration not stated)	i	i	i	i	49	i	21	i	i	i
O=C(COC(=O)Cc1ccc(S(=O)(=O)N2CCCCC2)s1)Nc1ccc2c(c1)OCO2	i	i	i	i	i	i	nt	nt	nt	nt
CN(c1ccccc1)S(=O)(=O)c1cccc(NC(=O)c2cc(=O)c3ccccc3o2)c1	i	i	i	i	74	i	40	57	12	i
COc1cc(CN2CCCCCC2)cc([N+](=O)[O-])c1O	i	i	i	i	i	i	nt	nt	nt	nt
COC(=O)c1ccc(OCC(=O)Nc2ccccc2C(=O)NC2CC2)cc1	i	i	i	i	62.5	i	30.2	i	i	i
CCOc1ccc(S(=O)(=O)Nc2cccc(C(=O)N3CCN(c4ccccn4)CC3)c2)cc1	nt	nt	nt	i	52.5	i	31.4	49.1	15.6	i
COC(=O)COc1ccc(S(=O)(=O)Nc2cc(OC)ccc2OC)cc1	nt	nt	nt	i	i	i	nt	nt	nt	nt
CCOC(=O)c1c(-c2ccccc2)csc1NC(=O)CCN1C(=O)c2ccccc2C1=O	i	i	i	i	i	i	nt	nt	nt	nt
COc1ccccc1CNC(=O)C(Cc1c[nH]c2ccccc12)NC(=O)OCc1ccccc1 (configuration not stated)	i	i	i	i	63	i	i	i	i	i
Cc1nn(Cc2ccc(Cl)cc2Cl)c(C)c1NC(=O)c1sc2ccccc2c1Cl	i	i	i	i	i	i	nt	nt	nt	nt
COC(=O)c1ccc(-c2ccc(/C=N/N3C(=O)C4C5C=CC(C6CC56)C4C3=O)o2)cc1 (configuration not stated)	i	i	i	i	62	i	27	i	i	i
O=c1ccc(-c2ccc([N+](=O)[O-])cc2)nn1-c1ccccc1	i	i	i	i	i	i	nt	nt	nt	nt
SMILES	OX1R antag-1	CHO parental Ca	OX1R antag-2	GalR3 antagonist	TAAR1 antag	TAAR1 ag	nonsel antag count	TAAR1 antag conf	Ga16 nonsel ag	TAAR1 ag count
COc1ccccc1N1CCN(C(=O)CCCn2c(=S)[nH]c3ccccc3c2=O)CC1	nt	nt	nt	i	65	i	i	i	i	i
O=C(NN=C1c2ccccc2-c2ccccc21)c1ccccc1	i	i	i	i	i	i	nt	nt	nt	nt
C=CC[C@@H](CC(=O)N(CCO)Cc1ccccc1)C(=O)NCCOC(=O)[C@@H](CC=C)Cc1ccc(F)cc1	i	i	i	i	i	i	nt	nt	nt	nt
O=C(N/N=C/c1cccc([N+](=O)[O-])c1)c1ccc2nc[nH]c2c1	i	i	i	i	i	i	nt	nt	nt	nt
Nc1ccc(C(=O)Nc2ccc(OC(F)(F)C(F)F)c(NC(=O)c3ccc(N)cc3)c2)cc1	i	i	i	i	i	i	nt	nt	nt	nt
C#CCNC(=O)C1=C[C@H](c2csc3ccccc23)C[C@H](OCc2ccc(CO)cc2)O1	i	i	i	i	65	i	24	i	i	i
CC(C)c1ccc(O)c(N)c1	i	i	i	i	i	i	nt	nt	nt	nt
CCNC(=S)N/N=C/c1cccc(OCc2c(F)cccc2Cl)c1	i	i	i	i	56.8	i	i	i	i	i
O=C(NNC(=O)c1ccccc1OCc1ccccc1)c1ccccc1F	i	i	i	i	i	i	nt	nt	nt	nt
CC(=O)c1ccc(NC(=O)c2ccc(NC(=O)CCS(=O)(=O)c3cccs3)cc2)cc1	i	i	i	i	86	i	40	64	15	i
COc1ccc(S(=O)(=O)N2CCN(C(=O)c3ccco3)CC2)cc1OC	i	i	i	i	i	i	nt	nt	nt	nt
COc1ccc(CCNC(=O)CN(c2cc(OC)ccc2OC)S(=O)(=O)c2ccccc2)cc1	i	i	i	i	49.5	i	29.7	i	i	i
CC(NC(=O)Cn1ccsc1=N)C12CC3CC(CC(C3)C1)C2 (configuration not stated)	i	i	i	i	i	i	nt	nt	nt	nt
COc1cc(NC(=O)c2oc3ccccc3c2C)ccc1NC(=O)c1ccco1	i	i	i	i	54	i	26	i	i	i
Cc1ccc(SCC(=O)Nc2cccc(-c3nnc(-c4ccco4)o3)c2)cc1	i	i	i	i	65	i	38	52	i	i
CC(OC(=O)COc1ccc(Nc2ccccc2)cc1)C(=O)N(C)c1ccccc1 (configuration not stated)	i	i	i	i	73.0	i	30.3	i	i	i

Compound activity as filed in PubChem BioAssay.
